Assay results gathered from unrelated publications.
Compare with care: the assays were run in different laboratories. In brackets after ≈: the same amount, converted by molar mass.
Organism: Candida albicans
Read-out: microbial growth

| Structure (SMILES) | test | test system | setting | quantity | result |
| --- | --- | --- | --- | --- | --- |
| CC(C)=CCCC(C)=CC1c2c(C)nn(-c3ccccc3)c2NN1C(=O)c1ccncc1 (centres unmarked) |  | MTCC183 |  | MIC | 32 µg/mL (≈ 74.8 µM) |
| CC(=O)Oc1ccc(-c2c(C(N)=O)c(N)n(N)c(=O)c2C#N)cc1 | well diffusion | ATCC10231 | 500 µg/mL | inhibition zone | 12 mm |
| Clc1ccccc1C(c1ccccc1)(c1ccccc1)n1ccnc1 |  | MTCC183 |  | MIC | 0.5 µg/mL (≈ 1.45 µM) |
| N#Cc1c(-c2ccc(Cl)cc2Cl)c(C(N)=S)c(N)n(N)c1=O | well diffusion | ATCC10231 | 500 µg/mL | inhibition zone | 13 mm |
| COc1cc(Cc2cnc(N)nc2N)cc(OC)c1OC | broth dilution | SC5314 |  | MIC | 64 µg/mL (≈ 220 µM) |
| CC(=O)N1CCN(c2ccc(OCC3COC(Cn4ccnc4)(c4ccc(Cl)cc4Cl)O3)cc2)CC1 (centres unmarked) | well diffusion | ATCC10231 | 500 µg/mL | inhibition zone | 24 mm |
| Cc1ccccc1NC(=O)C=Cc1ccc(O)c(O)c1 | broth dilution | SC5314 |  | MIC | 32 µg/mL (≈ 119 µM) |
| Cc1nn(-c2ccccc2)c2c1C(c1cncs1)N(C(=O)c1ccncc1)N2 (centres unmarked) |  | MTCC183 |  | MIC | > 100 µg/mL |
| C[C@@H]1[C@H](O)[C@@H](C)/C=C/C=C/C=C/C=C/C=C/C=C/C=C/[C@H](O[C@@H]2O[C@H](C)[C@@H](O)[C@H](N)[C@@H]2O)C[C@@H]2O[C@](O)(C[C@@H](O)C[C@@H](O)[C@H](O)CC[C@@H](O)C[C@@H](O)CC(=O)O[C@H]1C)C[C@H](O)[C@H]2C(=O)O | broth dilution | ATCC60193 | 24 h | MIC | 2 µg/mL (≈ 2.16 µM) |
| N#Cc1c(-c2ccc(OCc3ccccc3)cc2)c(C(N)=O)c(N)n(N)c1=O | well diffusion | ATCC10231 | 500 µg/mL | inhibition zone | 10 mm |
| O=C(C=Cc1ccc(O)c(O)c1)OCc1ccccc1 | broth dilution | SC5314 |  | MIC | 64 µg/mL (≈ 237 µM) |
| O=C1C(Br)=C(Br)C(=O)c2ccccc21 | broth dilution | ATCC60193 | 24 h | MIC | 3.12 µg/mL (≈ 9.89 µM) |
| Cc1nn(-c2ccccc2)c2c1C(c1c[nH]c3ccccc13)N(C(=O)c1ccncc1)N2 (centres unmarked) |  | MTCC183 |  | MIC | 32 µg/mL (≈ 76.1 µM) |
| OC(Cn1cncn1)(Cn1cncn1)c1ccc(F)cc1F | broth dilution | SC5314 |  | MIC | 0.25 µg/mL (≈ 0.816 µM) |
| CN(C)c1ccc(-c2c(C(N)=S)c(N)n(N)c(=O)c2C#N)cc1 | well diffusion | ATCC10231 | 500 µg/mL | inhibition zone | 17 mm |
| O=C(C=Cc1ccc(O)c(O)c1)Oc1cccc2cccnc12 | broth dilution | SC5314 |  | MIC | 16 µg/mL (≈ 52.1 µM) |
| COc1ccc(C2c3c(C)nn(-c4ccccc4)c3NN2C(=O)c2ccncc2)cc1 (centres unmarked) |  | MTCC183 |  | MIC | 16 µg/mL (≈ 38.9 µM) |
